Consider two compounds from ChEMBL document CHEMBL2150893, “Synthesis of β-ionone derived chalcones as potent antimicrobial agents” (2012).

One test has as its system Bacillus subtilis. In words: Antibacterial activity against Bacillus subtilis MTCC 2451 after 24 hrs by serial dilution method. Format: functional. The settings on record: MTCC 2451, 24 h. Summed up: (§1)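 Serial tube dilution MIC. Strains were grown in nutrient broth to an OD600 of 0.4-0.6. Compounds were tested at 0.78, 1.56, 3.12, 6.25, 12.5, 25 and 50 µg/ml, each in a separate tube containing 5 ml nutrient broth plus 1 ml compound solution. Tubes were incubated 24 h with shaking at 180 rpm. Growth was followed by optical density at 600 nm.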

Test [1] in a line: Antifungal activity against Cryptococcus gastricus MTCC 1715 after 24 hrs by serial dilution method. Format: functional. The settings on record: Goffeauzyma gastrica. Summed up: (§2)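 Fungal MIC by serial tube dilution. Dilutions of test compounds (1.9–500 µg/ml) were made from stock solution. Each tube held 1 ml nutrient broth and received 20 µl of standard strain culture.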
Another test concerns Staphylococcus aureus. In words: Antibacterial activity against Staphylococcus aureus MTCC 96 after 24 hrs by serial dilution method. Format: functional. The settings on record: MTCC 96, 24 h. Summed up:
as §1

A further test concerns Escherichia coli. In words: Antibacterial activity against Escherichia coli MTCC 82 after 24 hrs by serial dilution method. The settings on record: MTCC 82, 24 h. It counts as functional. Summed up: as §1
The next test deals with Pseudomonas aeruginosa. The experiment in a line: Antibacterial activity against Pseudomonas aeruginosa MTCC 2642 after 24 hrs by serial dilution method. Conditions: MTCC 2642, 24 h. Format: functional. In a few lines:
as §1

For the next test, the system named is Salmonella typhi. The experiment in a line: Antibacterial activity against Salmonella typhi after 24 hrs by serial dilution method. The settings on record: Salmonella enterica. Format: functional, Salmonella enterica subsp. enterica serovar Typhi. Summed up:
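Serial tube dilution MIC in nutrient broth. Bacteria were grown until OD600 reached 0.4-0.6. Tubes held 5 ml broth plus 1 ml compound at 0.78, 1.56, 3.12, 6.25, 12.5, 25 or 50 µg/ml and were shaken at 180 rpm for 24 h. Initial medium OD was read at 600 nm.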

Another test relates to Klebsiella pneumoniae. The experiment in a line: Antibacterial activity against Klebsiella pneumoniae MTCC 530 after 24 hrs by serial dilution method. It counts as functional, organism-based.
The next test concerns Aspergillus niger. In words: Antifungal activity against Aspergillus niger MTCC 1344 after 24 hrs by serial dilution method. Format: functional. The settings on record: MTCC 1344, 24 h. Summed up:
as §2

For the next test, the system named is Saccharomyces cerevisiae. In words: Antifungal activity against Saccharomyces cerevisiae MTCC 172 after 24 hrs by serial dilution method. Format: functional. Conditions: MTCC 172, 24 h. Summed up: as §2
Another test concerns Candida albicans. In words: Antifungal activity against Candida albicans MTCC 3018 after 24 hrs by serial dilution method. It counts as functional. The settings on record: MTCC 3018, 24 h. In a few lines: as §2
In another test the test system is Nannizzia gypsea. The experiment in a line: Antifungal activity against Microsporum gypseum MTCC 4490 after 24 hrs by serial dilution method. It counts as functional. Conditions: MTCC 4490, 24 h. In a few lines: as §2

Values after ≈ are worked out from the molar mass of the structure shown. Active and inactive are the calls of the source. The calls are words filed in the database; no cut-off is given here. Bounds are passed on as bounds.

For the compound `CC1=C(/C=C/C(=O)/C=C/C=C/c2ccccc2)C(C)(C)CCC1`, the MIC was 3.12 mg/L (≈ 10.2 µM) in the test with Bacillus subtilis; 55.5 mg/L (≈ 181 µM) in test [1]; 6.25 mg/L (≈ 20.4 µM) against Staphylococcus aureus; 6.25 mg/L (≈ 20.4 µM) with Escherichia coli; greater than 100 mg/L in the test on Pseudomonas aeruginosa; 50 mg/L (≈ 163 µM) with Salmonella typhi. The MIC was 25 mg/L (≈ 81.6 µM) against Aspergillus niger, 80 mg/L (≈ 261 µM) against Saccharomyces cerevisiae, greater than 100 mg/L against Candida albicans and greater than 100 mg/L against Nannizzia gypsea. Besides, the outcome with Klebsiella pneumoniae was inactive.

As to `CC1=C(/C=C/C(=O)/C=C/c2ccc(Cl)cc2)C(C)(C)CCC1`, the MIC against Bacillus subtilis was 6.25 mg/L (≈ 19.9 µM); in test [1], greater than 100 mg/L; with Staphylococcus aureus, 25 mg/L (≈ 79.4 µM); in the test on Escherichia coli it was 3.12 mg/L (≈ 9.91 µM); with Pseudomonas aeruginosa, 12.5 mg/L (≈ 39.7 µM); in the test with Salmonella typhi it was greater than 100 mg/L. For the same compound, the MIC is greater than 100 mg/L in the test with Aspergillus niger, 12.5 mg/L (≈ 39.7 µM) against Saccharomyces cerevisiae, greater than 100 mg/L against Candida albicans and greater than 100 mg/L against Nannizzia gypsea. Further, the outcome in the test with Klebsiella pneumoniae was inactive.
